# Measured values from different studies.
# Protocols differ between the studies behind these lines.
# Target: Cyclin-G-associated kinase (GAK, Homo sapiens, UniProt O14976)
# Residues used in one study (O14976 1-1311): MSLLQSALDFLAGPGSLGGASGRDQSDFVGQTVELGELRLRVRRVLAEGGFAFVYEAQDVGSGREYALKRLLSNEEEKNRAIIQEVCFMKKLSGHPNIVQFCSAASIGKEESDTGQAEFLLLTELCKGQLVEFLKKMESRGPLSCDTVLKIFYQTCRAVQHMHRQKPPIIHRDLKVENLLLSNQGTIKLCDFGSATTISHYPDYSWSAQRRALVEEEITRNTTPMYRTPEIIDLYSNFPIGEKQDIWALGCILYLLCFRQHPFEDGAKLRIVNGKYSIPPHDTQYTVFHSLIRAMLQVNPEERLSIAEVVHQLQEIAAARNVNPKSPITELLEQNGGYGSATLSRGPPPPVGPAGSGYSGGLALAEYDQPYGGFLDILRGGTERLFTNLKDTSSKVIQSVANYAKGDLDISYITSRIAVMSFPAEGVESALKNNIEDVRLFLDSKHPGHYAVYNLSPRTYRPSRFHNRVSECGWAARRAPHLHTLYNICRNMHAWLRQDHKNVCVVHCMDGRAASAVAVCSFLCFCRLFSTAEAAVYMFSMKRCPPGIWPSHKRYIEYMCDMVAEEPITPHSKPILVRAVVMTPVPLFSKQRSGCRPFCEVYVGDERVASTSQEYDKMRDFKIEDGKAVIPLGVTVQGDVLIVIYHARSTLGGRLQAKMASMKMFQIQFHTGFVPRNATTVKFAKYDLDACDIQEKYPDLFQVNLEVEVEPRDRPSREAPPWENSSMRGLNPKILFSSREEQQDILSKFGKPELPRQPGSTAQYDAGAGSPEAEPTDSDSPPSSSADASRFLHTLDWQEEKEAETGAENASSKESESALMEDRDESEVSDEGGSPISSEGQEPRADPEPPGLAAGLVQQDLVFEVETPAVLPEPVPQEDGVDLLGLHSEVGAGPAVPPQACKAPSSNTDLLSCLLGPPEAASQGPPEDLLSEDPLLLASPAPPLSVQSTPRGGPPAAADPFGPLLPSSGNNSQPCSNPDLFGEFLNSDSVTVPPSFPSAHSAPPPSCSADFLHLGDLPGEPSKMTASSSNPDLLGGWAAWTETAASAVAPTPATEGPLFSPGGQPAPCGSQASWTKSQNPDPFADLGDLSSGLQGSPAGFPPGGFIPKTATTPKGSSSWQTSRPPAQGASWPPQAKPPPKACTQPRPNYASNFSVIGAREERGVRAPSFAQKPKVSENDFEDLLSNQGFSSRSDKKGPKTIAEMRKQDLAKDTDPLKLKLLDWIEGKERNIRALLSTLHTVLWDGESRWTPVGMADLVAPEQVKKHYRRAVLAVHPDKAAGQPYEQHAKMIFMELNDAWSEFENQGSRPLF
SMILES,read-out,technique,concentration,remaining binding [%]
CC1CCCN1c1nccc(-c2cnn3ncccc23)n1 (stereo not shown),binding,,1 µM,94
O=C(NCC1CCOCC1)c1n[nH]cc1NC(=O)c1c(F)cccc1F,binding,competition with immobilised ligand,1 µM,88
CCN1CCN(Cc2ccc(C(=O)Nc3ccc(C)c(Oc4ccc5c(c4)CC(=O)N5)c3)cc2C(F)(F)F)CC1,binding,competition with immobilised ligand,1 µM,100
Cc1cc(C)c(-n2ccn3nc(-c4cccnc4)cc23)cc1NC(=O)c1cc(C#N)cc(S(F)(F)(F)(F)F)c1,cell-free assay,competition with immobilised ligand,0.1 µM,83.3
COc1ncc2cc3ccccc3nc2c1C#N,cell-free assay,competition with immobilised ligand,5 µM,87
CN(C)c1nccc(-c2cnc3ncccn23)n1,binding,,1 µM,72
O=C(NCCCN1CCOCC1)c1ccc(Nc2nccc(-c3cc4ccccc4s3)n2)cc1,binding,competition with immobilised ligand,1 µM,21
Nc1ncc2c(n1)-c1c([nH]c3ccc(C#CC4CC4)cc13)CCCC2,binding,competition with immobilised ligand,1 µM,88
O=C(c1ccc(Nc2nccc(-c3cc4ccccc4s3)n2)cc1)N1CCC(N2CCCC2)CC1,binding,competition with immobilised ligand,1 µM,34
COc1ccnn2ncc(-c3ccnc(N(C)C)n3)c12,binding,,1 µM,73
Cn1nc(C(F)(F)F)cc1-c1cnc(N2CCc3cc(S(=O)(=O)Nc4c(F)cc(Cl)cc4F)cc(N4CCCC4=O)c32)nc1,cell-free assay,competition with immobilised ligand,1 µM,94
CN(CCCC(F)(F)F)c1nccc(-c2cnn3ncccc23)n1,binding,,1 µM,100
COc1cnc(Nc2cccc(S(N)(=O)=O)c2)nc1N1CCN(c2ccccc2)CC1,binding,competition with immobilised ligand,1 µM,85
FC(F)(F)Oc1cccc(-c2cnc3ccc(-c4ccncc4)nn23)c1,cell-free assay,competition with immobilised ligand,5 µM,9.7
C[C@@H]1CN(c2cc(-c3nn(C)c4ccc(OC5(C)CC5)cc34)ncn2)C[C@H](C)O1,cell-free assay,competition with immobilised ligand,1 µM,86
CN(C)c1nccc(-c2cnn3ncccc23)n1,binding,,1 µM,82
CC(C)(O)c1cncc(-c2nc3ccc(F)cc3n2C2CC2)c1,cell-free assay,competition with immobilised ligand,1 µM,100
O=C(c1ccc(Nc2ncc(Cl)c(-c3ccc(Cl)s3)n2)cc1)N1CCC(N2CCCC2)CC1,binding,competition with immobilised ligand,1 µM,23
N[C@H]1CCN(c2nccc(-c3cnn4ncccc34)n2)C1,binding,,1 µM,80
C[C@H](c1ccc(F)cc1)N(Cc1cccc(C(=O)O)c1)C(=O)c1cnc2ccccc2c1,cell-free assay,competition with immobilised ligand,1 µM,98
C[C@H]1CCN(c2nccc(-c3cnn4ncccc34)n2)C1,binding,,1 µM,28
O=C(NC[C@@H]1[C@H]2CN(C(=O)OCc3cc(C(F)(F)F)cc(C(F)(F)F)c3)C[C@@H]12)c1ccc2[nH]nnc2c1,cell-free assay,competition with immobilised ligand,1 µM,91
